# Reference: ChEMBL document CHEMBL1124899 (J Med Chem, 1990)
# Experiments:
# Format in all cases: cell membranes, Membrane
# D(2) dopamine receptor [1] = target: T1, D(2) dopamine receptor (Rattus norvegicus, UniProt P61169); assay: Compound was evaluated for the inhibition of [3H]spiperone binding to Dopamine receptor D2 of rat striatal membranes
# How it was run: (§1)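 Rat striatal membranes were washed twice at 20,000g and suspended at 3.5 mg wet weight/mL in 50 mM Tris-HCl pH 7.4 with 120 mM NaCl, 5 mM KCl, 2 mM CaCl2, 1 mM MgCl2. Displacement of 0.1 nM [3H]spiperone (final) by 6-7 concentrations of test drug. Nonspecific binding defined with 1 μM (+)-butaclamol. Triplicates, repeated on three days. IC50 from log-probit plot.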
# D(1A) dopamine receptor = D(1A) dopamine receptor (Rattus norvegicus, UniProt P18901); assay: Compound was evaluated for the inhibition of [3H]-SCH- 23390 binding to Dopamine receptor D1 of rat striatal membranes
# Chain of D(1A) dopamine receptor (P18901 whole entry): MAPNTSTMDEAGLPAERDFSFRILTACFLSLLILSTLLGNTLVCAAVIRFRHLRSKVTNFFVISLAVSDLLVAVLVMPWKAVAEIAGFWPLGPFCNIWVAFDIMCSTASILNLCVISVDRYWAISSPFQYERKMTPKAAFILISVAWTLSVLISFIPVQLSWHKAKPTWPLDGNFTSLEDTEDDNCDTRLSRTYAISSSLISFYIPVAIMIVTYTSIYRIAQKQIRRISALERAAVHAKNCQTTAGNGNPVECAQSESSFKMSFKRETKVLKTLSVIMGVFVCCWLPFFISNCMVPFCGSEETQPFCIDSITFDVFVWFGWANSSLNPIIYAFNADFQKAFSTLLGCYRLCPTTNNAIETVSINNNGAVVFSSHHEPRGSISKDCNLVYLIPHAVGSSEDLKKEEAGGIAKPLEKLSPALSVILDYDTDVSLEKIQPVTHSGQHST
# How it was run: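 Rat striatum homogenized in Tris-HCl pH 7.4, pellet washed twice at 20,000g and resuspended at 3.5 mg wet weight/mL in 50 mM Tris-HCl with 120 mM NaCl, 5 mM KCl, 2 mM CaCl2, 1 mM MgCl2. Triplicates, three separate days. IC50 by log-probit analysis.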
# D(2) dopamine receptor [2] = target: T1, D(2) dopamine receptor; assay: Compound was evaluated for the inhibition of [3H]spiperone binding to dopamine receptor D2 of rat striatal membranes; how it was run: as §1
# T1 sequence (P61169 whole entry): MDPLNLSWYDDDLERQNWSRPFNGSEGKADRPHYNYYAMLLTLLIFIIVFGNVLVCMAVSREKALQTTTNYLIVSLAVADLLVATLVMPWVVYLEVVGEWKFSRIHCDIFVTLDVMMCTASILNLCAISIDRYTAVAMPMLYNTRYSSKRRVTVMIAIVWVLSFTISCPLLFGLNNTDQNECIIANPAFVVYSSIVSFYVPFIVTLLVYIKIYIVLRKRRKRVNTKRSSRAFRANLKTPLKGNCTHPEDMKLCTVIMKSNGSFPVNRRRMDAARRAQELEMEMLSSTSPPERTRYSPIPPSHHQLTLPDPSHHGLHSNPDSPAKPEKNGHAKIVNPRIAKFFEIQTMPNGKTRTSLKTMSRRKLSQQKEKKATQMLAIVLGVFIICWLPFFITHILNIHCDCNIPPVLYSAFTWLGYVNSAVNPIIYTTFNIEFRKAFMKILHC
SMILES,IC50 (D(2) dopamine receptor [1]),IC50 (D(1A) dopamine receptor),IC50 (D(2) dopamine receptor [2])
NCCc1ccc(F)c(O)c1,4.64 µM,6.15 µM,–
CCCN(CC)CCc1ccc(F)c(O)c1,–,11.1 µM,1.97 µM
CCN(CCc1ccccc1)CCc1ccc(F)c(O)c1,–,8 µM,–
CCCN(CCC)CCc1ccc(F)c(O)c1,–,11.4 µM,0.95 µM
CCCN(CCc1ccccc1)CCc1ccc(O)c(F)c1,–,38 µM,0.58 µM
CCCN(CCc1ccccc1)CCc1ccc(F)c(O)c1,–,10.9 µM,0.25 µM
